In series [1] the test system is Staphylococcus aureus. Briefly: Minimum inhibitory concentration tested against Staphylococcus aureus FDA207PJC-1. Format: functional. The procedure, abridged:
(§1)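 Agar dilution used serial 2-fold dilutions in Mueller-Hinton agar, with plate concentrations of 0.006–100 µg/mL and an inoculum of about 10^8 cfu/mL.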

The test system of the next series is Proteus vulgaris. As to the kind of experiment: Minimum inhibitory concentration tested against Proteus vulgaris OX-19. Type of series: functional. The procedure, abridged:
as §1

Series [2] deals with Pseudomonas aeruginosa. As to the kind of experiment: Oral efficacy of compound after peroral administration on systemic infection by Pseudomonas aeruginosa E-2. Type of series: functional. The method in brief:
(§2)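 Groups of five male ddY mice (20 ± 2 g) were given 0.5 mL of bacteria intraperitoneally at 10 or 100 times the 50% lethal dose. One hour after infection they were treated orally with compound suspended in 0.5% sodium (carboxymethyl)cellulose. Survival was scored at 1 week, and ED50 is given with 95% confidence limits.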

A short description of series [3]: Lethal dose of compound after peroral administration in rats. Type of series: toxicity, organism-based. The conditions noted are these: rat, in vivo, po. The method in brief: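 Each compound was given orally as a suspension in 0.5% CMC. Deaths were counted over 1 week, and LD50 was calculated by the method of Weil.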
A further series has as its system Serratia marcescens. As to the kind of experiment: Minimum inhibitory concentration tested against Serratia marcescens LAM 1184. Type of series: functional. The procedure, abridged: as §1
For a further series, the system named is Klebsiella pneumoniae. As to the kind of experiment: Minimum inhibitory concentration tested against Klebsiella pneumoniae PC1602. Format: functional. The method in brief: as §1
For series [4], the system named is Pseudomonas aeruginosa. As to the kind of experiment: Minimum inhibitory concentration tested against Pseudomonas aeruginosa E-2. Format: functional. The method in brief: as §1
Series [5] relates to Escherichia coli. Briefly: Oral efficacy of compound after peroral administration on systemic infection by Escherichia coli KC-14. Type of series: functional. The method in brief: as §2
Series [6] concerns Staphylococcus aureus. Briefly: Oral efficacy of compound after peroral administration on systemic infection by Staphylococcus aureus IID803. Type of series: functional. The procedure, abridged: as §2
The test system of another series is Bacillus subtilis. As to the kind of experiment: Minimum inhibitory concentration tested against Bacillus subtilis ATCC 6633. Format: functional. The procedure, abridged:
as §1

Series [7] deals with Escherichia coli. Briefly: Oral efficacy of compound after peroral administration on systemic infection by Escherichia coli KC-14 in rat. Type of series: functional.
Series [8] has as its system Escherichia coli. Briefly: Effective dose of compound against Escherichia coli KC-14 in mice after oral administration.
Series [9] can be described thus: Area under curve value of compound per hour after oral administration. Type of series: ADME. The method in brief: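 Mice were dosed orally at the equivalent of 50 mg/kg NFLX, suspended in 0.5% sodium (carboxymethyl)cellulose. They were killed by bleeding at 0.25, 0.5, 1.0, 2.0, 3.0 and 4.0 h. Serum NFLX was measured by HPLC with UV detection at 280 nm, and AUC was expressed in µg/mL per h.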

Series [10] concerns Escherichia coli. As to the kind of experiment: (§3) Minimum inhibitory concentration tested against Escherichia coli KC-14. Type of series: functional. The procedure, abridged:
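MIC by serial 2-fold agar dilution on Mueller-Hinton agar, with an inoculum of about 10^8 cfu/mL and plate concentrations of 0.006–100 μg/mL.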

The test system of series [11] is Escherichia coli. The description is as §3. Type of series: functional. The procedure, abridged: as §1
The source holds these as a separate data set.

The test system of series [12] is Escherichia coli. Briefly: Effective dose of compound against Escherichia coli KC-14 in mice after oral administration. This is another data set of the same source.

In brackets after ≈: the same amount, converted by molar mass. Some results are limits rather than exact numbers.

We go through three compounds from ChEMBL document CHEMBL1124427, “Studies on prodrugs. 11. Synthesis and antimicrobial activity of N-[(4-methyl-5-methylene-2-oxo-1,3-dioxolan-4-yl)oxy]norfloxacin ” (J Med Chem, 1989).

What is called MIC is the lowest concentration found to suppress growth. Read a low MIC as greater potency. One may read the ED50 as the dose at which the effect has come halfway, by size or by number of responders. Read a low ED50 as an effect at a small dose. The term LD50 denotes the dose expected to kill half of the subjects tested. Broadly, the AUC is the area under the concentration-time curve, a measure of exposure. Consider `CCn1cc(C(=O)O)c(=O)c2cc(F)c(N3CCN(Cc4oc(=O)oc4C)CC3)cc21`, for which the MIC is 0.39 µg/mL (≈ 0.904 µM) in the series on Staphylococcus aureus [1]; 0.1 µg/mL (≈ 0.232 µM) against Proteus vulgaris; 0.39 µg/mL (≈ 0.904 µM) with Serratia marcescens; 0.1 µg/mL (≈ 0.232 µM) in the series on Klebsiella pneumoniae; 1.56 µg/mL (≈ 3.62 µM) in the series on Pseudomonas aeruginosa [4]; 0.19 µg/mL (≈ 0.44 µM) with Bacillus subtilis. In the series on Escherichia coli [10], it took 0.2 µg/mL (≈ 0.464 µM) to inhibit growth (MIC). For the same compound, the ED50 in the series on Pseudomonas aeruginosa [2] worked out at 20.3 mg/kg; in the series on Escherichia coli [5], 1.93 mg/kg; with Staphylococcus aureus [6] it was 93.3 mg/kg; in the series with Escherichia coli [7] it was 6.16 mg/kg; in the series on Escherichia coli [8], 1.93 mg/kg. Moreover, the LD50 in [3] was > 4000 mg/kg. The same compound showed an AUC in [9] of 5700 ng·h/mL.
In the case of `CCn1cc(C(=O)O)c(=O)c2cc(F)c(N3CCNCC3)cc21` [NORFLOXACIN], the MIC was determined as 0.19 µg/mL (≈ 0.595 µM) against Staphylococcus aureus [1]; 0.05 µg/mL (≈ 0.157 µM) in the series with Proteus vulgaris; 0.19 µg/mL (≈ 0.595 µM) with Serratia marcescens; 0.05 µg/mL (≈ 0.157 µM) in the series with Klebsiella pneumoniae; 0.39 µg/mL (≈ 1.22 µM) against Pseudomonas aeruginosa [4]; 0.19 µg/mL (≈ 0.595 µM) against Bacillus subtilis. The compound further came in with an MIC in the series with Escherichia coli [10] of 0.1 µg/mL (≈ 0.313 µM). The values for the ED50 in the series on Pseudomonas aeruginosa [2], in the series on Escherichia coli [5] and in the series on Escherichia coli [8] were 77.1 mg/kg, 3.15 mg/kg and 3.13 mg/kg, respectively. The LD50 in [3] was > 4000 mg/kg. In addition, in series [9], the AUC was determined as 1800 ng·h/mL.
In the case of `C=C1OC(=O)OC1(C)ON1CCN(c2cc3c(cc2F)c(=O)c(C(=O)O)cn3CC)CC1` (stereo not given), the MIC in the series on Staphylococcus aureus [1] is 0.78 µg/mL (≈ 1.74 µM); against Proteus vulgaris, 0.05 µg/mL (≈ 0.112 µM); in the series on Serratia marcescens, 3.12 µg/mL (≈ 6.97 µM); against Klebsiella pneumoniae it was 0.1 µg/mL (≈ 0.224 µM); in the series with Pseudomonas aeruginosa [4] it was 6.25 µg/mL (≈ 14 µM); against Escherichia coli [11], 1.56 µg/mL (≈ 3.49 µM). In the series with Bacillus subtilis, the MIC came out at 0.19 µg/mL (≈ 0.425 µM). In addition, the ED50 was determined as 17.7 mg/kg in the series with Pseudomonas aeruginosa [2]; 1.31 mg/kg in the series with Escherichia coli [12]; 1.31 mg/kg with Escherichia coli [5]; 70.7 mg/kg with Staphylococcus aureus [6]; 2.68 mg/kg in the series on Escherichia coli [7]. In addition, in series [3], the LD50 is > 4000 mg/kg. Moreover, the AUC in series [9] was 5400 ng·h/mL.
